CHOP inh – inhibitors of CHOP promoter induction, primary screen, cell-based, unfolded protein response, luciferase reporter. CHO-K1 CHOP-promoter luciferase, tunicamycin-induced, 15-18 h. 3.8% of 220,000 active. inhibition, % at 10 µM;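 active means compounds that reduced the stress-induced luciferase reporter signal by more than about 70% of percent inhibition, limit read from the data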;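 further: 0% = tunicamycin plus vehicle and 100% = wells without tunicamycin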
UPR CHOP act – activators of apoptotic CHOP UPR arm, primary screen, cell-based, CHO-CHOP luciferase reporter, luminescence, uHTS; 0.34% of 330,000 active; activation, % at 10 µM; UPR activation; percent of tunicamycin response over DMSO baseline;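 active means at 10 µM dose, activation of 40% or more, normalized to positive control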;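 further: 100% = tunicamycin at 10 µg/mL and 0% = DMSO alone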
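measured by = luciferase luminescence | assay system = CHO-CHOP cells, stable luciferase reporter of PERK-eIF2a-CHOP signalling | amount = 500 reporter cells seeded per well | timing = 6 h compound exposure at 37 °C after overnight seeding | controls = positive tunicamycin 10 µg/mL, negative DMSO alone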
TbMetRS inhib – T. brucei MetRS inhibitors, primary screen, biochemical, luminescence; methionyl-tRNA synthetase (Trypanosoma brucei brucei); inhibition, % at 11.9 µM; purified T. brucei MetRS, ATP depletion, Kinase-Glo luminescence; 0.4% of 360,000 active;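 active means inhibition above a per-plate cutoff of the control wells' mean inhibition plus 3 SD, cut at about 5.5% in these data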;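 further: 0% = DMSO wells median and 100% = median of wells with control inhibitor compound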
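Dosing: 11.9 µM compound single dose, 0.9% DMSO; Assay system: purified T. brucei MetRS enzyme; Measured by: Kinase-Glo luciferase luminescence reporting remaining unconsumed ATP; Schedule: 15 min plus 2 h at 25 °C.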
XBP1 UPR activ – activators of adaptive XBP1 UPR arm, primary screen, cell-based, CHO-XBP1 luciferase reporter, luminescence, uHTS; IRE1-XBP1 UPR activation; percent of tunicamycin response, DMSO as zero; activation, % at 20 µM; 0.33% of 330,000 active; AID 463104, 2010;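 active means versus positive control, 20 µM dose yields 30% or more activation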;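 further: 100% = tunicamycin at 10 µg/mL and 0% = DMSO only wells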
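Material: CHO cell line with stable XBP1 luciferase reporter; buffer or medium: F12 medium containing 10% fetal bovine serum; compound: single point, 20 µM final compound, 1% DMSO; incubation: 6 h treatment, 37 °C; measured by: glow luminescence from Steady-Glo reagent; evaluation: activation, % of tunicamycin; control set: tunicamycin high, DMSO low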
V-ATPase pHluor – regulators of yeast V-ATPase proton pumping, primary screen, pHLuorin cytosolic pH fluorescence; S. cerevisiae; response, % at 10 µM; 0.37% of 350,000 active; AID 504577, 2011; in the data active means response mostly above about 7.3%, no sharp cut-off; inactive means mostly below about 5.4%; further: actives read high
TbMetRS confirm – T. brucei MetRS inhibitors, confirmation, biochemical, luminescence; shares compounds with TbMetRS inhib; T. brucei MetRS enzyme, luminescence (ATP depletion); inhibition, % at 11.9 µM; 93% of 1,400 active; in the data active means inhibition above about 7%
Jurkat tox – Jurkat T cell cytotoxicity, cytotoxicity control for T. brucei MetRS inhibitor project, luminescence, high throughput; 12% of 1,400 active; Jurkat cells viability, ATP luminescence; inhibition, % at 8.3 µM; shares compounds with TbMetRS inhib; in the data active means inhibition above about 15%;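 further: 0% = vehicle and 100% = reference inhibitor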
Tb MetRS inh FP – T. brucei MetRS inhibitors, orthogonal assay for T. brucei MetRS inhibitor project, biochemical, fluorescence polarization; shares compounds with TbMetRS inhib; purified T. brucei MetRS; inhibition, % at 11.9 µM; 44% of 1,400 active; AID 651607, 2012; in the data active means inhibition above about 17%;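 further: 0% = vehicle wells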
* marks the source's active call; other numbers are inactive results. Many of the other results were omitted from the sample, so hits are more common in it than they were.

Results for C[C@H](O)[C@@H]1C(=O)N2CCc3c([nH]c4ccccc34)[C@@H]2C[C@@H]1N(C)S(=O)(=O)c1ccccc1 ?
TbMetRS inhib: 27.2*; V-ATPase pHluor: 3.8; TbMetRS confirm: 23.4*; Jurkat tox: 5.3; Tb MetRS inh FP: 8.2

How did O=C(c1cc(=O)[nH]c2ccccc12)N1CC=C(c2ccccc2)CC1 do in these assays?
UPR CHOP act: -0.1; TbMetRS inhib: -0.5; XBP1 UPR activ: -2.3; V-ATPase pHluor: 0.9

What do the screens show for `COc1ccc(Cl)cc1NC(=O)C(C)N(C)Cc1ccc(C(F)(F)F)cc1` (stereo not drawn)?
CHOP inh: 48.8; UPR CHOP act: 4.3; TbMetRS inhib: -0.8; XBP1 UPR activ: 0.9; V-ATPase pHluor: -4.6

How did Nc1nc(N)c(-c2cccc(C(F)(F)F)c2)c(Cc2cccc(C(F)(F)F)c2)n1 do in these assays?
TbMetRS inhib: 15.9*; V-ATPase pHluor: 0.2; TbMetRS confirm: 60.1*; Jurkat tox: -6.3; Tb MetRS inh FP: 34.2*

Results for COc1ccc(/C(C#N)=C/c2cccnc2)cc1 ?
CHOP inh: 39.8; UPR CHOP act: 3.1; TbMetRS inhib: 6.1*; XBP1 UPR activ: 6.1; V-ATPase pHluor: -1.4; TbMetRS confirm: 15.0*; Jurkat tox: -1.0; Tb MetRS inh FP: 7.9

Results for CN(CCc1ccccc1)C(=O)c1ccc(NC(=O)Cc2ccc(NC(=O)C3CCCN(C(=O)c4ccccc4)C3)cc2)cc1 (stereo not drawn) ?
TbMetRS inhib: -0.6; V-ATPase pHluor: -0.4

Results for COC(=O)C1=CN(c2ccc(N3CCOCC3)cc2)C(N)=C(C#N)C1c1cccc(F)c1 (stereo not drawn) ?
TbMetRS inhib: -0.8

Results for CC(C)(C)c1ccc(/C=C(\C#N)C(=O)NC2CC2)cc1 ?
UPR CHOP act: 1.1; TbMetRS inhib: -0.1; XBP1 UPR activ: 3.9; V-ATPase pHluor: -2.1

What do the screens show for `CCOC(=O)C1=C(C)N(CCCC(=O)O)C(=O)NC1C(CC)CC` (stereo not drawn)?
UPR CHOP act: -1.9; TbMetRS inhib: -0.1; XBP1 UPR activ: 3.4; V-ATPase pHluor: -0.7

Results for O=C(COC(=O)CCCOc1ccc(Cl)cc1Cl)NCc1ccccc1 ?
CHOP inh: 33.5; UPR CHOP act: 1.1; TbMetRS inhib: 40.4*; XBP1 UPR activ: -0.2; V-ATPase pHluor: -0.1; TbMetRS confirm: 56.7*; Jurkat tox: -5.4; Tb MetRS inh FP: 42.9*

What do the screens show for `C(=C/c1nccc2c1[nH]c1ccccc12)/c1ccc2c(c1)OCO2`?
CHOP inh: -9.5; TbMetRS inhib: 5.9*; V-ATPase pHluor: 1.6; TbMetRS confirm: 3.4; Jurkat tox: 42.0*; Tb MetRS inh FP: 91.0*

Results for CCN(CC)S(=O)(=O)c1ccc(OC)c(NC(=O)c2ccc(-n3cncn3)c([N+](=O)[O-])c2)c1 ?
UPR CHOP act: 2.4; TbMetRS inhib: 36.9*; XBP1 UPR activ: 0.0; V-ATPase pHluor: -6.3; TbMetRS confirm: 81.4*; Jurkat tox: 0.9; Tb MetRS inh FP: 49.7*

How did CCOc1ccc(S(=O)(=O)Nc2cccc(Cl)c2)cc1 do in these assays?
UPR CHOP act: 1.2; TbMetRS inhib: 0.3; XBP1 UPR activ: -3.8; V-ATPase pHluor: 1.1

Results for O=C1/C(=C/c2c[nH]c3ccccc23)CCC/C1=C\c1c[nH]c2ccccc12 ?
CHOP inh: 50.0; UPR CHOP act: 2.7; TbMetRS inhib: 6.2*; XBP1 UPR activ: -1.1; V-ATPase pHluor: 1.6; TbMetRS confirm: 7.5*; Jurkat tox: 17.9*; Tb MetRS inh FP: 17.6*

How did COC(=O)c1ccc(NC(=O)c2cc[n+]([O-])cc2)cc1 do in these assays?
UPR CHOP act: 1.0; TbMetRS inhib: 1.0; XBP1 UPR activ: -1.1; V-ATPase pHluor: 5.2

How did Cc1ccc(C)c(C(=O)Nc2nc3ccccc3[nH]2)c1 do in these assays?
UPR CHOP act: 4.0; TbMetRS inhib: -0.1; XBP1 UPR activ: -3.5; V-ATPase pHluor: 0.9

Results for Nc1c(C(=O)NCc2ccco2)c2nc3ccccc3nc2n1CCc1ccc(F)cc1 ?
CHOP inh: 58.9; UPR CHOP act: 11.2; TbMetRS inhib: 8.4*; XBP1 UPR activ: -1.0; V-ATPase pHluor: 5.1; TbMetRS confirm: 11.3*; Jurkat tox: 14.4; Tb MetRS inh FP: 9.8

Results for CCOc1ccc(S(=O)(=O)Nc2cc(Cl)ccc2O)cc1 ?
CHOP inh: 65.9; UPR CHOP act: 0.3; TbMetRS inhib: 16.5*; XBP1 UPR activ: -1.2; V-ATPase pHluor: -8.3; TbMetRS confirm: 33.4*; Jurkat tox: 10.0; Tb MetRS inh FP: 11.2

Results for COc1ccc(OCC(=O)N2CCCC(Nc3ccc(C)c(C)c3)C2)cc1 (stereo not drawn) ?
TbMetRS inhib: -0.5; V-ATPase pHluor: 1.9

Results for COc1cccc(-c2cc3c(c4c2ccn4C)C2CCC3C2)c1 (stereo not drawn) ?
TbMetRS inhib: 0.0

Results for CCOC(=O)[C@]12CCCC=C1N(Cc1ccc(Cl)cc1Cl)C(=O)[C@H](CC(=O)N1CCSCC1)C2 ?
TbMetRS inhib: -0.3
